# High-throughput results from PubChem.
# HSF-1 act: HSF-1 activators, primary screen, NIH3T3-HGL cells, MG132 stress, luminescence, single point; 1.7% of 300,000 active; AID 504408, 2011; NIH3T3-HGL HSF-1 luciferase reporter, 8 h; 100% = twice DMSO control signal; activation, % at 9 µM;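 active = mean replicate activation of at least 50% with a set share of replicates each reaching 50%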;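 also: 0% = median of the neutral control wells and 100% = twice that signal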
# T cruzi repl: inhibitors of intracellular T. cruzi growth, primary screen, luminescence, NIH3T3 host cells; 1.4% of 300,000 active; T. cruzi beta-gal in NIH3T3, 90 h; inhibition, % (test concentration not listed);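 active = mean inhibition across valid replicates above about 55%, limit read from the data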;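 also: signal also drops with host cell toxicity which is not excluded here; 0% = plate median of DMSO wells and 100% = zero luminescence signal; higher percent means less beta-gal luminescence so fewer parasites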
#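 Test system: β-gal T. cruzi (Tulahuen C4) inside NIH/3T3 cells / Quantity: 5,000 cells/well / Measured by: luminescence from GalScreen with 0.05% NP40, read after 60 min / Medium: DMEM plus 2% FBS / Measure: parasite load inhibition, % / Reagent: Tulahuen C4 trypomastigotes, 5000/well / Schedule: co-culture of at least 90 h after 3 h attachment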
# HIF act: HIF pathway transcriptional activators, primary screen, cell-based, U2OS HRE-luciferase, luminescence | U2OS HRE-luciferase reporter; normalized: DMSO 0%, desferrioxamine 100% | activation, % at 7.5 µM (by protocol) | 0.32% of 300,000 active;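 active = mean activation of at least 10% of the iron chelator positive control signal, with at least half of replicates also reaching 10%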
# HSF1 inh: HSF1 inhibitors in luciferase reporter cells, primary screen, cell-based, NIH3T3, luminescence. NIH3T3-HGL HSE-luciferase, MG132-induced, luminescence 8 h; hits give low values. activity change, negative = inhibition, % at 7.5 µM (by protocol). 0.77% of 300,000 active. AID 2098, 2009;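 active = more than half of replicate wells show activity change below -50%, luminescence cut by over half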;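 also: luciferase reports HSF-1 transcriptional activity via heat shock element; 0% = median of DMSO wells and -100% = zero luminescence signal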
# Calb FLC: C. albicans growth inhibition with fluconazole, primary screen, CaCi-2 strain, Alamar Blue fluorescence. C. albicans CaCi-2 + fluconazole, 48 h. growth inhibition, % (test concentration not listed). 0.57% of 300,000 active. AID 1979, 2009;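 active = growth inhibition above about 58% in most replicates, limit read from the data, passing the limit was not always enough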;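 also: all wells also contain fluconazole at 8 µg/ml as a sub-toxic cotreatment; 0% = median of DMSO wells and 100% = median of geldanamycin control wells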
# * hit, by the source's call; ? = inconclusive; . = no result given. A selection: hits, their analogues and other compounds. The true share with any hit is near 4.4%.
SMILES,HSF-1 act,T cruzi repl,HIF act,HSF1 inh,Calb FLC
CN(CC(=O)Nc1ccc(S(=O)(=O)N2CCCC2)cc1)CC(=O)Nc1cccc(F)c1,9,1,53*,-1,-36
CCC(=O)NC(c1cccs1)c1cc([N+](=O)[O-])c2cccnc2c1O (stereo unspecified),-4,-3,6,-7,86*
O=C(NCc1ccc(F)cc1)C1CCCN1S(=O)(=O)c1cccc2nsnc12 (stereo unspecified),-3,3,0,1,1
O=C(CN1C(=O)COc2ccccc21)NCCCN1CCc2ccccc2C1,6,7,0,-8,101*
CC(=NCCc1ccccc1)C1=C(O)CSC1=O,-83,1,1,-79*,25
COc1ccc(CC(=O)NCC(=O)Nc2ccccc2Br)cc1,56*,-1,0,10,-2
CC(=O)Nc1cccc(C(=O)OCC(=O)NCc2ccc(F)cc2)c1,11,-9,0,2,27
Cc1cccc(C(=O)NC(=S)NNC(=O)COc2ccc(Cl)cc2)c1,2,-5,0,5,?
OC(COC(c1ccccc1)c1ccccc1)CN1CCc2ccccc2C1 (stereo unspecified),-8,2,0,0,-9
C/C(=N\NC(=S)NCc1ccccc1)c1ccccc1,11,-16,0,12,0
CC(=O)Oc1ccc(C(=O)Nc2cc(C)on2)cc1,7,-9,0,-3,15
Cn1c(Cc2ccccc2)nnc1SCC(=O)NC1CCCC1,6,1,0,-4,25
CC(Oc1ccccc1)C(=O)Nc1nnc(S(=O)(=O)N(C)c2ccccc2)s1 (stereo unspecified),8,-13,0,4,0
C/C(=N\N=C(/C)c1cccc(N)c1)c1cccc(N)c1,64*,5,1,28,-29
COc1ccc(-c2cnnc(N/N=C/c3ccc(O)cc3)n2)cc1,101*,1,1,76,-7
COc1ccc(-c2c(C)nn3c(NC4CCCC4)cc(C)nc23)cc1OC,62*,18,-21,27,-8
O=C(Oc1ccc2ccc(=O)oc2c1)c1ccco1,9,64*,1,12,-4
Cc1ccccc1NC(=O)c1c([N+](=O)[O-])cnn1C,-8,-5,0,-11,2
COc1ccc(Cl)cc1NC(=O)CN(C)C(=O)Cn1c(=O)oc2ccccc21,-68,-9,0,-58*,1
N#Cc1c(NC(=O)C2CC(Cl)=CCC2C(=O)O)sc2c1CCCC2 (stereo unspecified),-11,7,0,-4,13
Clc1ncnc2scc(C3COc4ccccc4O3)c12 (stereo unspecified),58*,10,-1,21,-8
COc1cccc(CN(C(=O)Cc2c[nH]c3ccccc23)C(C(=O)NC2CCCCC2)c2cccs2)c1 (stereo unspecified),9,55*,-1,5,29
CCN(CC)c1ccc(/C=N/NC(=O)c2cccc(S(=O)(=O)Nc3ccccc3OC)c2)cc1,-1,20,0,-2,10
Cc1sc2ncnc(SCC(=O)NC(C)(C)C)c2c1C,-2,-3,0,-4,-4
CCOc1ccc(CN(C)C(=O)[C@H](Cc2ccccc2)NC(=O)OCc2ccccc2)cc1OC,-2,8,0,5,7
SMILES,HSF-1 act,T cruzi repl,HIF act,HSF1 inh,Calb FLC
CCOC(=O)c1ccc(NC(=S)NC(=O)c2cncc(Br)c2)cc1,-22,-4,1,-13,2
COc1ccc(NC(=O)Cc2c(C)n(C(=O)c3ccc(Cl)cc3)c3ccc(OC)cc23)cc1,-8,44,1,-1,3
Cc1ccn(CC(=O)N2CCCC(N3CCN(c4ccc(F)cc4)CC3)C2)n1 (stereo unspecified),67*,-3,-2,19,3
O=C(CCCCN1CCCCC1)c1ccc2c(c1)Cc1ccccc1-2,4,71*,0,4,1
CCN(CC)Cc1c(O)ccc2c1O/C(=C\C=C\c1ccccc1)C2=O,116*,60*,-3,82,15
O=C(CCc1ccccc1)NC(c1cccs1)c1cc(Cl)c2cccnc2c1O (stereo unspecified),-35,66*,102*,-35,?
COc1ccc(S(=O)(=O)N2CCCC(C(=O)NCC3CCCO3)C2)cc1OC (stereo unspecified),-27,4,-1,-11,-2
O=C(Nc1ccc(Cl)c([N+](=O)[O-])c1)c1ccc(NCCCN2CCOCC2)c([N+](=O)[O-])c1,-14,55*,0,-7,27
Cc1cc2ccccc2n1CCNC(=O)C(C)Oc1ccccc1 (stereo unspecified),-6,63*,-1,-1,-3
c1ccc(COc2cccc(CNCc3ccccn3)c2)cc1,.,-3,1,.,-38
Cc1c(NC(=O)c2ccco2)cccc1C(=O)NN1C(=O)c2ccccc2C1=O,-25,-5,0,-7,-19
N#C/C(=N\Nc1cccc([N+](=O)[O-])c1)C(=O)c1ccc(Br)cc1,15,28,0,2,97*
COc1ccc(NC(=O)C(Sc2nnc(-c3ccncc3)n2-c2ccccc2C)c2ccccc2)cc1Cl (stereo unspecified),53*,49,0,17,32
Cc1cccc(C)c1NC(=O)C(C)N1CCCC1 (stereo unspecified),75*,1,1,21,-11
CC(=O)NNC(=O)CN1C(=O)/C(=C/c2ccccc2)SC1=S,-2,-4,0,-2,-4
COc1ccc(/C=N/NC(=O)CCSc2nc3ccccc3s2)cc1OC,-45,-1,0,-36,-8
COCCN(CCOC)C(=O)c1cc2sc3ccccc3c2s1,13,16,0,3,0
C(=N\Nc1nc2ccccc2[nH]1)/c1ccccc1,199*,-4,4,138,-4
CCCCOc1ccc(C(=O)N2CCN(CC(=O)Nc3ccc(C)cc3)CC2)cc1OC,-4,1,-1,8,6
Fc1ccc(NC(=S)N2CCn3cccc3C2c2cccnc2)cc1 (stereo unspecified),8,71*,0,6,-34
CCOC(=O)C1CC(C)=C(C)CC1C(=O)O (stereo unspecified),6,-3,-1,-2,.
O=C(Nc1nccs1)c1ccc(COc2ccccc2)o1,56*,-17,2,30,-4
O=C(Cn1cc(C(F)(F)F)ccc1=O)N/N=C/c1ccc(Cl)cc1,-1,-10,0,-5,-3
O=C(N/N=C/c1cc([N+](=O)[O-])ccc1O)c1ccc(COc2ccc3c(c2)CCC3)o1,-1,?,1,-8,93*
